# ChEMBL document CHEMBL4673184, “Synthesis and biological evaluation of S-lipidated lipopeptides of a connexin 43 channel inhibitory peptide” (RSC Med Chem, 2020)
# Active and inactive are the calls of the source. The rule behind the calls is not given here. Where a SMILES comes first, the peptide text is derived from it. The star is where a group is joined. Ethyl(2-stearoyloxy) = CCCCCCCCCCCCCCCCCC(=O)OCC*; Ethyl(2-palmitoyloxy) = CCCCCCCCCCCCCCCC(=O)OCC*; CH2CH2OBz(4-tBu) = CC(C)(C)c1ccc(C(=O)OCC*)cc1; Ethyl(2-decanoyloxy) = CCCCCCCCCC(=O)OCC*; Ethyl(2-butanoyloxy) = CCCC(=O)OCC*; Ethyl(2-OPiv) = CC(C)(C)C(=O)OCC*
# Biological target: Gap junction alpha-1 protein (Homo sapiens) (UniProt P17302)
# Sequence (P17302 whole entry): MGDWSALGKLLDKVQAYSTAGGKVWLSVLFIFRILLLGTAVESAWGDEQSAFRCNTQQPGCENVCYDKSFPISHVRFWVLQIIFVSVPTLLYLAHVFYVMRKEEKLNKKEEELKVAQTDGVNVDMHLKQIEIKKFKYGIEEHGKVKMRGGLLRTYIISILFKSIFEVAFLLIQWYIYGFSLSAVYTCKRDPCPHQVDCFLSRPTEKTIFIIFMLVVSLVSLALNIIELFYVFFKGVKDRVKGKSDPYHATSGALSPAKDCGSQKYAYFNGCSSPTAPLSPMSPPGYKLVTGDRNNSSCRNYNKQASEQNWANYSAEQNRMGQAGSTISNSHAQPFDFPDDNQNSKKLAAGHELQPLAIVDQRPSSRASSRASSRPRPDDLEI
# Test: Inhibition of Cx43 in hypoxic-acidic ion-shifted ringers solution-induced human cerebral microvascular endothelial cell model of ischaemic injury assessed as ATP release at 10 uM measured after 2 hrs by luciferin-luciferase based luminescence assay relative to control
# Parameters: scale not given: the % may be the effect or the level left
# Outline: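 hCMVEC (passages 8-17) seeded at 2 x 10^6/well on collagen-I (1 µg/cm²) and grown 48 h to a confluent monolayer. Washed in NR, then exposed 2 h in HAIR (pH 6.6, N₂-bubbled, low Ca²⁺, K-gluconate/NMDG) containing peptide at 10 µM. Supernatant diluted 1:10 in firefly luciferase mix and read at 560 nm against an ATP standard (0-50 nM). Expressed as % of HAIR-only, mean of n=3.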
row,Structure (SMILES),Activity
1,CC1(C)[C@@H](OC(=O)CCC(=O)O)CC[C@]2(C)[C@H]3C(=O)C=C4[C@@H]5C[C@@](C)(C(=O)O)CC[C@]5(C)CC[C@@]4(C)[C@]3(C)CC[C@@H]12,23.3%
2,CC(C)C[C@H](NC(=O)[C@H](Cc1ccccc1)NC(=O)[C@H](CS)NC(=O)[C@H](CC(=O)O)NC(=O)[C@@H](N)CSCCOC(=O)c1ccc(C(C)(C)C)cc1)C(=O)N[C@@H](CO)C(=O)N[C@@H](CCCNC(=N)N)C(=O)N1CCC[C@H]1C(=O)N[C@H](C(=O)N[C@@H](CCC(=O)O)C(=O)N[C@@H](CCCCN)C(=O)N[C@H](C(=O)O)[C@@H](C)O)[C@@H](C)O (H-C(CH2CH2OBz(4-tBu))DCFLSRPTEKT-OH),inactive
3,CC(C)C[C@H](NC(=O)[C@H](Cc1ccccc1)NC(=O)[C@H](CS)NC(=O)[C@H](CC(=O)O)NC(=O)[C@@H](N)CSCCOC(=O)C(C)(C)C)C(=O)N[C@@H](CO)C(=O)N[C@@H](CCCNC(=N)N)C(=O)N1CCC[C@H]1C(=O)N[C@H](C(=O)N[C@@H](CCC(=O)O)C(=O)N[C@@H](CCCCN)C(=O)N[C@H](C(=O)O)[C@@H](C)O)[C@@H](C)O (H-C(Ethyl(2-OPiv))DCFLSRPTEKT-OH),inactive
4,CCCC(=O)OCCSC[C@H](N)C(=O)N[C@@H](CC(=O)O)C(=O)N[C@@H](CS)C(=O)N[C@@H](Cc1ccccc1)C(=O)N[C@@H](CC(C)C)C(=O)N[C@@H](CO)C(=O)N[C@@H](CCCNC(=N)N)C(=O)N1CCC[C@H]1C(=O)N[C@H](C(=O)N[C@@H](CCC(=O)O)C(=O)N[C@@H](CCCCN)C(=O)N[C@H](C(=O)O)[C@@H](C)O)[C@@H](C)O (H-C(Ethyl(2-butanoyloxy))DCFLSRPTEKT-OH),inactive
5,CCCCCCCCCC(=O)OCCSC[C@H](N)C(=O)N[C@@H](CC(=O)O)C(=O)N[C@@H](CS)C(=O)N[C@@H](Cc1ccccc1)C(=O)N[C@@H](CC(C)C)C(=O)N[C@@H](CO)C(=O)N[C@@H](CCCNC(=N)N)C(=O)N1CCC[C@H]1C(=O)N[C@H](C(=O)N[C@@H](CCC(=O)O)C(=O)N[C@@H](CCCCN)C(=O)N[C@H](C(=O)O)[C@@H](C)O)[C@@H](C)O (H-C(Ethyl(2-decanoyloxy))DCFLSRPTEKT-OH),inactive
6,CCCCCCCCCCCCCCCC(=O)OCCSC[C@H](N)C(=O)N[C@@H](CC(=O)O)C(=O)N[C@@H](CS)C(=O)N[C@@H](Cc1ccccc1)C(=O)N[C@@H](CC(C)C)C(=O)N[C@@H](CO)C(=O)N[C@@H](CCCNC(=N)N)C(=O)N1CCC[C@H]1C(=O)N[C@H](C(=O)N[C@@H](CCC(=O)O)C(=O)N[C@@H](CCCCN)C(=O)N[C@H](C(=O)O)[C@@H](C)O)[C@@H](C)O (H-C(Ethyl(2-palmitoyloxy))DCFLSRPTEKT-OH),inactive
7,CCCCCCCCCCCCCCCCCC(=O)OCCSC[C@H](N)C(=O)N[C@@H](CC(=O)O)C(=O)N[C@@H](CS)C(=O)N[C@@H](Cc1ccccc1)C(=O)N[C@@H](CC(C)C)C(=O)N[C@@H](CO)C(=O)N[C@@H](CCCNC(=N)N)C(=O)N1CCC[C@H]1C(=O)N[C@H](C(=O)N[C@@H](CCC(=O)O)C(=O)N[C@@H](CCCCN)C(=O)N[C@H](C(=O)O)[C@@H](C)O)[C@@H](C)O (H-C(Ethyl(2-stearoyloxy))DCFLSRPTEKT-OH),inactive
8,CC(C)C[C@H](NC(=O)[C@H](CSCCOC(=O)c1ccc(C(C)(C)C)cc1)NC(=O)[C@H](CS)NC(=O)[C@H](CC(=O)O)NC(=O)[C@@H](N)C(C)C)C(=O)N[C@@H](CO)C(=O)N[C@@H](CCCNC(=N)N)C(=O)N1CCC[C@H]1C(=O)N[C@H](C(=O)N[C@@H](CCC(=O)O)C(=O)N[C@@H](CCCCN)C(=O)N[C@H](C(=O)O)[C@@H](C)O)[C@@H](C)O (H-VDCC(CH2CH2OBz(4-tBu))LSRPTEKT-OH),inactive
9,CC(C)C[C@H](NC(=O)[C@H](CSCCOC(=O)C(C)(C)C)NC(=O)[C@H](CS)NC(=O)[C@H](CC(=O)O)NC(=O)[C@@H](N)C(C)C)C(=O)N[C@@H](CO)C(=O)N[C@@H](CCCNC(=N)N)C(=O)N1CCC[C@H]1C(=O)N[C@H](C(=O)N[C@@H](CCC(=O)O)C(=O)N[C@@H](CCCCN)C(=O)N[C@H](C(=O)O)[C@@H](C)O)[C@@H](C)O (H-VDCC(Ethyl(2-OPiv))LSRPTEKT-OH),23.4%
10,CCCC(=O)OCCSC[C@H](NC(=O)[C@H](CS)NC(=O)[C@H](CC(=O)O)NC(=O)[C@@H](N)C(C)C)C(=O)N[C@@H](CC(C)C)C(=O)N[C@@H](CO)C(=O)N[C@@H](CCCNC(=N)N)C(=O)N1CCC[C@H]1C(=O)N[C@H](C(=O)N[C@@H](CCC(=O)O)C(=O)N[C@@H](CCCCN)C(=O)N[C@H](C(=O)O)[C@@H](C)O)[C@@H](C)O (H-VDCC(Ethyl(2-butanoyloxy))LSRPTEKT-OH),inactive
11,CCCCCCCCCC(=O)OCCSC[C@H](NC(=O)[C@H](CS)NC(=O)[C@H](CC(=O)O)NC(=O)[C@@H](N)C(C)C)C(=O)N[C@@H](CC(C)C)C(=O)N[C@@H](CO)C(=O)N[C@@H](CCCNC(=N)N)C(=O)N1CCC[C@H]1C(=O)N[C@H](C(=O)N[C@@H](CCC(=O)O)C(=O)N[C@@H](CCCCN)C(=O)N[C@H](C(=O)O)[C@@H](C)O)[C@@H](C)O (H-VDCC(Ethyl(2-decanoyloxy))LSRPTEKT-OH),inactive
12,CCCCCCCCCCCCCCCC(=O)OCCSC[C@H](NC(=O)[C@H](CS)NC(=O)[C@H](CC(=O)O)NC(=O)[C@@H](N)C(C)C)C(=O)N[C@@H](CC(C)C)C(=O)N[C@@H](CO)C(=O)N[C@@H](CCCNC(=N)N)C(=O)N1CCC[C@H]1C(=O)N[C@H](C(=O)N[C@@H](CCC(=O)O)C(=O)N[C@@H](CCCCN)C(=O)N[C@H](C(=O)O)[C@@H](C)O)[C@@H](C)O (H-VDCC(Ethyl(2-palmitoyloxy))LSRPTEKT-OH),inactive
13,CCCCCCCCCCCCCCCCCC(=O)OCCSC[C@H](NC(=O)[C@H](CS)NC(=O)[C@H](CC(=O)O)NC(=O)[C@@H](N)C(C)C)C(=O)N[C@@H](CC(C)C)C(=O)N[C@@H](CO)C(=O)N[C@@H](CCCNC(=N)N)C(=O)N1CCC[C@H]1C(=O)N[C@H](C(=O)N[C@@H](CCC(=O)O)C(=O)N[C@@H](CCCCN)C(=O)N[C@H](C(=O)O)[C@@H](C)O)[C@@H](C)O (H-VDCC(Ethyl(2-stearoyloxy))LSRPTEKT-OH),inactive
14,CC(C)C[C@H](NC(=O)[C@H](Cc1ccccc1)NC(=O)[C@H](CS)NC(=O)[C@H](CC(=O)O)NC(=O)[C@@H](N)C(C)C)C(=O)N[C@@H](CSCCOC(=O)c1ccc(C(C)(C)C)cc1)C(=O)N[C@@H](CCCNC(=N)N)C(=O)N1CCC[C@H]1C(=O)N[C@H](C(=O)N[C@@H](CCC(=O)O)C(=O)N[C@@H](CCCCN)C(=O)N[C@H](C(=O)O)[C@@H](C)O)[C@@H](C)O (H-VDCFLC(CH2CH2OBz(4-tBu))RPTEKT-OH),inactive
15,CC(C)C[C@H](NC(=O)[C@H](Cc1ccccc1)NC(=O)[C@H](CS)NC(=O)[C@H](CC(=O)O)NC(=O)[C@@H](N)C(C)C)C(=O)N[C@@H](CSCCOC(=O)C(C)(C)C)C(=O)N[C@@H](CCCNC(=N)N)C(=O)N1CCC[C@H]1C(=O)N[C@H](C(=O)N[C@@H](CCC(=O)O)C(=O)N[C@@H](CCCCN)C(=O)N[C@H](C(=O)O)[C@@H](C)O)[C@@H](C)O (H-VDCFLC(Ethyl(2-OPiv))RPTEKT-OH),inactive
16,CCCC(=O)OCCSC[C@H](NC(=O)[C@H](CC(C)C)NC(=O)[C@H](Cc1ccccc1)NC(=O)[C@H](CS)NC(=O)[C@H](CC(=O)O)NC(=O)[C@@H](N)C(C)C)C(=O)N[C@@H](CCCNC(=N)N)C(=O)N1CCC[C@H]1C(=O)N[C@H](C(=O)N[C@@H](CCC(=O)O)C(=O)N[C@@H](CCCCN)C(=O)N[C@H](C(=O)O)[C@@H](C)O)[C@@H](C)O (H-VDCFLC(Ethyl(2-butanoyloxy))RPTEKT-OH),inactive
